Results: ChEMBL document CHEMBL5154946, “Optimization of Peptide Linker-Based Fluorescent Ligands for the Histamine H1 Receptor” (J Med Chem, 2022)
The source made the active and inactive calls. The calls are words filed in the database; no cut-off is given here. Square brackets hold non-standard residues; d marks the D form. Peptide text beside a SMILES is read from it. * marks the point of attachment. X1 = O=C(COc1ccc(/C=C/C2=[N+]3C(=Cc4ccc(-c5cccs5)n4[B-]3(F)F)C=C2)cc1)*; Propanoyl(3-Pip(4-O-2-BnPh)) = O=C(CCN1CCC(Oc2ccccc2Cc2ccccc2)CC1)*; X3 = Cc1cc(C)n2c1C=C1C=CC(/C=C/c3ccc(OCC(=O)*)cc3)=[N+]1[B-]2(F)F; BODIPY(FL) = CC1=CC(C)=[N+]2C1=Cc1ccc(CCC(=O)*)n1[B-]2(F)F; X2 = O=C(CCC1=[N+]2C(=Cc3ccc(-c4cccs4)n3[B-]2(F)F)C=C1)*; βAla = NCCC(=O)O

Columns and labels:
[1] = biological target: T1, Histamine H1 receptor (Homo sapiens, UniProt P35367); assay: Binding affinity to human H1R expressed in CHO cells using Fluo-4AM as substrate incubated for 1 hrs by calcium mobilization assay based fluorometric analysis; format: cell-based; conditions: filed as antagonist
T1 sequence (P35367 whole entry): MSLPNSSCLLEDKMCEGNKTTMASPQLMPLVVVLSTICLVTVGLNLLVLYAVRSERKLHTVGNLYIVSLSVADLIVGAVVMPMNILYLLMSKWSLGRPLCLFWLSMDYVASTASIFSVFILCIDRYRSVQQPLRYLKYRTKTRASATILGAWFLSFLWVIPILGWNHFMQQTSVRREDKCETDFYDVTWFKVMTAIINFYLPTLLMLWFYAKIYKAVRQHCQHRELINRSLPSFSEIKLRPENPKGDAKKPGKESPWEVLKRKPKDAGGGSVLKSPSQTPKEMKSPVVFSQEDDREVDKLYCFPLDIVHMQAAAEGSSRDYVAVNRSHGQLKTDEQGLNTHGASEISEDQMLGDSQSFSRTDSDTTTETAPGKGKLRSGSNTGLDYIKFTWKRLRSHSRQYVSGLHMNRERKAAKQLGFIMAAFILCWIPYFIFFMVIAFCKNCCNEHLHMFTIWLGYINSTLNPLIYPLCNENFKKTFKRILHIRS

[2] = biological target: T1, Histamine H1 receptor; assay: Binding affinity to human H1R expressed in CHO cells assessed as shift in histamine-mediated calcium response at 1 uM using Fluo-4AM as a substrate incubated for 1 hrs by calcium mobilization assay based fluorometric analysis; format: cell-based; conditions: filed as antagonist
[3] = biological target: Histamine H3 receptor (Homo sapiens) (UniProt Q9Y5N1); assay: Binding affinity to NLuc-tagged human H3R expressed in HEK293T cell homogenates at 1 uM using NanoGlo as substrate preincubated for 2 hrs followed by substrate addition measured after 5 min in presence of clobenpropit by NanoBRET saturation binding assay; conditions: filed as antagonist, time 125.0 min
Sequence of Histamine H3 receptor (Homo sapiens) (Q9Y5N1 whole entry): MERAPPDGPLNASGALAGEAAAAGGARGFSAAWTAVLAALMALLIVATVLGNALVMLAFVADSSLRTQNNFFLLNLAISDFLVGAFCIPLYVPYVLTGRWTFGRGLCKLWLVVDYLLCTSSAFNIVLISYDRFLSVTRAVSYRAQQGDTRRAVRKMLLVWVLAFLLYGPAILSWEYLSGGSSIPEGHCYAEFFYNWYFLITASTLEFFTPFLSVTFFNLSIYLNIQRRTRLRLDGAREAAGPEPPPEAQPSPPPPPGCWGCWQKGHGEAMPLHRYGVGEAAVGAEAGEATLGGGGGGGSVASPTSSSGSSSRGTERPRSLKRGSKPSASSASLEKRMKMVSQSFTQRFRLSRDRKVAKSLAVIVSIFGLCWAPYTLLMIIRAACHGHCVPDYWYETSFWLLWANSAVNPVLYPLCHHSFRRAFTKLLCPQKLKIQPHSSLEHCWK

[4] = biological target: Histamine H4 receptor (Homo sapiens) (UniProt Q9H3N8); assay: Binding affinity to NLuc-tagged human H4R expressed in HEK293T cell homogenates at 1 uM using NanoGlo as substrate preincubated for 2 hrs followed by substrate addition measured after 5 min in presence of clobenpropit by NanoBRET saturation binding assay; conditions: filed as antagonist, time 125.0 min
Sequence of Histamine H4 receptor (Homo sapiens) (Q9H3N8 whole entry): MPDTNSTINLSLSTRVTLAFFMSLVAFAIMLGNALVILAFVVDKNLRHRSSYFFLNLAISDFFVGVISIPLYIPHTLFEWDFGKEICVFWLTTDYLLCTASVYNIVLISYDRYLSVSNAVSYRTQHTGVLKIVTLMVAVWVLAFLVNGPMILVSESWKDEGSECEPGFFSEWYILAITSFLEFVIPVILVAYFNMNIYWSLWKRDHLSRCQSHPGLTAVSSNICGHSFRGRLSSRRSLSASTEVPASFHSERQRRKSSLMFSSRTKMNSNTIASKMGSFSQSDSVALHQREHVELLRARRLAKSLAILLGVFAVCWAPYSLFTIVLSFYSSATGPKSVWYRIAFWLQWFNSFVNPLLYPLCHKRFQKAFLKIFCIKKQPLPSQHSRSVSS

[5] = biological target: T1, Histamine H1 receptor; assay: Binding affinity to human H1R expressed in CHO cells using Fluo-4AM as a substrate incubated for 45 mins by calcium mobilization assay based fluorometric analysis; format: cell-based; conditions: filed as antagonist
[6] = biological target: T1, Histamine H1 receptor; assay: Binding affinity to NLuc-tagged human H1R expressed in HEK293T cells assessed as association rate constant (kon) using furimazine as substrate measured after 90 mins by NanoBRET binding assay; format: cell-based; conditions: filed as antagonist
Summary of the method: (§1)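 Live HEK293T cells expressing Nluc-tagged human H1R; fluorescent ligand added at several concentrations and BRET read in real time every min for 90 min at room temperature. kon and koff obtained from association kinetics; mean residence time taken as 1/koff. Values are means ± SEM of 4–5 separate experiments, each in triplicate.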

[7] = biological target: T1, Histamine H1 receptor; assay: Binding affinity to NLuc-tagged human H1R expressed in HEK293T cells assessed as dissociation rate constant (koff) using furimazine as substrate measured after 90 mins by NanoBRET binding assay; format: cell-based; conditions: filed as antagonist; summary of the method: as §1
[8] = biological target: T1, Histamine H1 receptor; assay: Binding affinity to NLuc-tagged human H1R expressed in HEK293T cells at assessed as ratio of association rate constant to dissociation rate constant by NanoBRET binding assay; format: cell-based; conditions: filed as antagonist
Summary of the method: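 Real-time NanoBRET association kinetics on Nluc-H1R HEK293T cells. Several fluorescent ligand concentrations were tested, with BRET read every min for 90 min at room temperature. pKD was derived from kon/koff. Means ± SEM from 4–5 experiments in triplicate.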

[9] = biological target: T1, Histamine H1 receptor; assay: Displacement of VUF13816-based fluorescent ligand 1 from Nluc-tagged human H1R expressed in HEK293T cells assessed as fold change incubated for 2 hrs by NanoBRET competition binding assay; conditions: filed as antagonist
[10] = biological target: T1, Histamine H1 receptor; assay: Displacement of VUF13816-based fluorescent ligand 1 from Nluc-tagged human H1R expressed in HEK293T cells incubated for 2 hrs by NanoBRET competition binding assay
[11] = Drug localization in plasma membrane of chinese hamster CHO cells expressing YFP-tagged H1R at 1 to 25 nM incubated for 30 min by confocal microscopy; format: ADME, cell membranes, Cricetulus griseus; conditions: 0.5 h, 0.025 µM, dose 1-25 nM
Summary of the method: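 CHO cells expressing YFP-tagged H1R were incubated for 30 min at 37 °C with fluorescent ligand at 1, 5, 10 or 25 nM, with or without 10 μM mepyramine pretreatment to define nonspecific binding. Plasma membrane versus intracellular localization was judged by confocal imaging in red and green channels. Three independent experiments.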

**Q.** What does the source list for `CC(C)[C@H](NC(=O)CCN1CCC(Oc2ccccc2Cc2ccccc2)CC1)C(=O)N[C@@H](CO)C(=O)N[C@@H](CC(N)=O)C(=O)NCCC(=O)N[C@@H](CCCCNC(=O)CCCCC[N+]1=C(/C=C/C=C/C=C2/N(C)c3ccc(S(=O)(=O)[O-])cc3C2(C)C)C(C)(C)c2cc(S(=O)(=O)O)ccc21)C(N)=O`?
**A.** pKb [1]: 5.33; Activity [2]: Active

**Q.** For `C[C@H](NC(=O)[C@H](C)NC(=O)[C@H](Cc1ccccc1)NC(=O)CCN1CCC(Oc2ccccc2Cc2ccccc2)CC1)C(=O)NCCC(=O)N[C@@H](CCCCNC(=O)CCCCC[N+]1=C(/C=C/C=C/C=C2/N(C)c3ccc(S(=O)(=O)[O-])cc3C2(C)C)C(C)(C)c2cc(S(=O)(=O)O)ccc21)C(N)=O`, which pKb [1] is on record?
**A.** The pKb was 6.09.

**Q.** What about the Activity [2] of the same compound?
**A.** The Activity was “Active”.

**Q.** Which Activity [3] does the source give for `N=C(NCc1ccc(Cl)cc1)SCCCc1c[nH]cn1` here?
**A.** The Activity was “Active”.

**Q.** And the Activity [4]?
**A.** Its Activity is “Active”.

**Q.** Which pKb [5] does the source give for `C[C@@H](NC(=O)CCN1CCC(Oc2ccccc2Cc2ccccc2)CC1)C(=O)N[C@H](C)C(=O)N[C@H](C)C(=O)NCCNC(=O)CCCCCNC(=O)COc1ccc(/C=C/C2=[N+]3C(=Cc4ccc(-c5cccs5)n4[B-]3(F)F)C=C2)cc1` (stereo in doubt) here?
**A.** Its pKb is 8.6.

**Q.** Which results are given for `Cc1cc(C)n2c1C=C1C=CC(CCC(=O)NCCCC[C@H](NC(=O)CCNC(=O)[C@H](C)NC(=O)[C@H](C)NC(=O)[C@H](Cc3ccccc3)NC(=O)CCN3CCC(Oc4ccccc4Cc4ccccc4)CC3)C(N)=O)=[N+]1[B-]2(F)F` ({Propanoyl(3-Pip(4-O-2-BnPh))}-FAA[βAla]K(BODIPY(FL))-NH2)?
**A.** pKb [1]: 7.46; Activity [2]: Active

**Q.** For `C[C@H](NC(=O)[C@H](C)NC(=O)[C@H](Cc1ccccc1)NC(=O)CCN1CCC(Oc2ccccc2Cc2ccccc2)CC1)C(=O)NCCC(=O)N[C@@H](CCCCNC(=O)COc1ccc(/C=C/C2=[N+]3C(=Cc4ccc(-c5cccs5)n4[B-]3(F)F)C=C2)cc1)C(N)=O` ({Propanoyl(3-Pip(4-O-2-BnPh))}-FAA[βAla]K(X1)-NH2), which pKb [1] is on record?
**A.** Its pKb is 8.59.

**Q.** And the K [6]?
**A.** The K was 0.686 10^6/M/min.

**Q.** And the K [7]?
**A.** Its K is 0.014 min⁻¹.

**Q.** What about the pKd [8] of the same compound?
**A.** The pKd was 7.64.

**Q.** And the Activity [2]?
**A.** The Activity was “Active”.

**Q.** For `C[C@H](NC(=O)[C@H](C)NC(=O)[C@H](Cc1ccccc1)NC(=O)CCN1CCC(Oc2ccccc2Cc2ccccc2)CC1)C(=O)NCCC(=O)N[C@@H](CCCCNC(=O)CCC1=[N+]2C(=Cc3ccc(-c4cccs4)n3[B-]2(F)F)C=C1)C(N)=O` ({Propanoyl(3-Pip(4-O-2-BnPh))}-FAA[βAla]K(X2)-NH2), which pKb [1] is on record?
**A.** Its pKb is 6.44.

**Q.** And the Activity [2]?
**A.** Its Activity is “Active”.

**Q.** Which pKb [1] does the source give for `Cc1cc(C)n2c1C=C1C=CC(/C=C/c3ccc(OCC(=O)NCCCC[C@H](NC(=O)CCNC(=O)[C@H](C)NC(=O)[C@H](C)NC(=O)[C@H](Cc4ccccc4)NC(=O)CCN4CCC(Oc5ccccc5Cc5ccccc5)CC4)C(N)=O)cc3)=[N+]1[B-]2(F)F` ({Propanoyl(3-Pip(4-O-2-BnPh))}-FAA[βAla]K(X3)-NH2) here?
**A.** Its pKb is 6.99.

**Q.** What about the Activity [2] of the same compound?
**A.** The Activity was “Active”.

**Q.** Which fold change (FC) [9] does the source give for `CC(C)[C@H](NC(=O)CCN1CCC(Oc2ccccc2Cc2ccccc2)CC1)C(=O)N[C@@H](C)C(=O)N[C@@H](C)C(=O)N[C@H](Cc1ccccc1)C(N)=O` ({Propanoyl(3-Pip(4-O-2-BnPh))}-VAA[dF]-NH2) here?
**A.** The fold change (FC) was 2.

**Q.** With `CC(C)[C@H](NC(=O)CCN1CCC(Oc2ccccc2Cc2ccccc2)CC1)C(=O)N[C@@H](CO)C(=O)N[C@@H](C)C(=O)N[C@H](Cc1ccccc1)C(N)=O` ({Propanoyl(3-Pip(4-O-2-BnPh))}-VSA[dF]-NH2) as the compound, how does the fold change (FC) [9] read?
**A.** Its fold change (FC) is 2.

**Q.** For `CC(C)[C@H](NC(=O)CCN1CCC(Oc2ccccc2Cc2ccccc2)CC1)C(=O)N[C@@H](CO)C(=O)N[C@@H](CC(N)=O)C(=O)N[C@@H](Cc1ccccc1)C(N)=O` ({Propanoyl(3-Pip(4-O-2-BnPh))}-VSNF-NH2), which Ki [10] is on record?
**A.** The Ki was 89 nM.

**Q.** With `Cc1cc(C)n2c1C=C1C=CC(CCC(=O)NCCCC[C@H](NC(=O)CCNC(=O)[C@H](CC(N)=O)NC(=O)[C@H](CO)NC(=O)[C@@H](NC(=O)CCN3CCC(Oc4ccccc4Cc4ccccc4)CC3)C(C)C)C(N)=O)=[N+]1[B-]2(F)F` ({Propanoyl(3-Pip(4-O-2-BnPh))}-VSN[βAla]K(BODIPY(FL))-NH2) as the compound, how does the pKb [1] read?
**A.** The pKb was 6.95.

**Q.** What about the Activity [2] of the same compound?
**A.** The Activity was “Active”.

**Q.** For `CC(C)[C@H](NC(=O)CCN1CCC(Oc2ccccc2Cc2ccccc2)CC1)C(=O)N[C@@H](CO)C(=O)N[C@@H](CC(N)=O)C(=O)NCCC(=O)N[C@@H](CCCCNC(=O)COc1ccc(/C=C/C2=[N+]3C(=Cc4ccc(-c5cccs5)n4[B-]3(F)F)C=C2)cc1)C(N)=O` ({Propanoyl(3-Pip(4-O-2-BnPh))}-VSN[βAla]K(X1)-NH2), which pKb [1] is on record?
**A.** The pKb was 8.56.

**Q.** And the K [6]?
**A.** Its K is 0.839 10^6/M/min.

**Q.** And the K [7]?
**A.** Its K is 0.014 min⁻¹.

**Q.** What about the pKd [8] of the same compound?
**A.** The pKd was 7.74.

**Q.** What about the Activity [2] of the same compound?
**A.** The Activity was “Active”.

**Q.** What about the Drug uptake [11] of the same compound?
**A.** Its Drug uptake is “Active”.

**Q.** For `CC(C)[C@H](NC(=O)CCN1CCC(Oc2ccccc2Cc2ccccc2)CC1)C(=O)N[C@@H](CO)C(=O)N[C@@H](CC(N)=O)C(=O)NCCC(=O)N[C@@H](CCCCNC(=O)CCC1=[N+]2C(=Cc3ccc(-c4cccs4)n3[B-]2(F)F)C=C1)C(N)=O` ({Propanoyl(3-Pip(4-O-2-BnPh))}-VSN[βAla]K(X2)-NH2), which pKb [1] is on record?
**A.** Its pKb is 6.52.

**Q.** And the Activity [2]?
**A.** The Activity was “Active”.

**Q.** Which pKb [1] does the source give for `Cc1cc(C)n2c1C=C1C=CC(/C=C/c3ccc(OCC(=O)NCCCC[C@H](NC(=O)CCNC(=O)[C@H](CC(N)=O)NC(=O)[C@H](CO)NC(=O)[C@@H](NC(=O)CCN4CCC(Oc5ccccc5Cc5ccccc5)CC4)C(C)C)C(N)=O)cc3)=[N+]1[B-]2(F)F` ({Propanoyl(3-Pip(4-O-2-BnPh))}-VSN[βAla]K(X3)-NH2) here?
**A.** The pKb was 6.96.

**Q.** What about the Activity [2] of the same compound?
**A.** Its Activity is “Active”.

**Q.** Which fold change (FC) [9] does the source give for `CC(C)[C@H](NC(=O)CCN1CCC(Oc2ccccc2Cc2ccccc2)CC1)C(=O)N[C@@H](CO)C(=O)N[C@@H](CO)C(=O)N[C@H](Cc1ccccc1)C(N)=O` ({Propanoyl(3-Pip(4-O-2-BnPh))}-VSS[dF]-NH2) here?
**A.** The fold change (FC) was 2.

**Q.** For `CC(C)[C@H](NC(=O)CCN1CCC(Oc2ccccc2Cc2ccccc2)CC1)C(=O)N[C@@H](CO)C(=O)N[C@@H](Cc1ccc(O)cc1)C(=O)N[C@@H](Cc1ccccc1)C(N)=O` ({Propanoyl(3-Pip(4-O-2-BnPh))}-VSYF-NH2), which Ki [10] is on record?
**A.** Its Ki is 437 nM.

**Q.** With `CC(C)[C@H](NC(=O)CCN1CCC(Oc2ccccc2Cc2ccccc2)CC1)C(=O)N[C@@H](CO)C(=O)N[C@@H](Cc1ccc(O)cc1)C(=O)N[C@H](Cc1ccccc1)C(N)=O` ({Propanoyl(3-Pip(4-O-2-BnPh))}-VSY[dF]-NH2) as the compound, how does the fold change (FC) [9] read?
**A.** The fold change (FC) was 2.
